PMC3149845 (The Journal of neuroscience : the official journal of the …, 2011)
Where a chain is given by its changes, count along the chain named. Entries after “also recorded” stand apart in the source; their conditions may differ. Peptide text beside a SMILES is read from it.

Tests used:
[1] = biological target: T1, hTas1R2:S40T/I67S/D142E+hTas1R3 (Homo sapiens, UniProt Q8TE23, D142E/I67S/S40T); assay: Ca2+ mobilization, mutated human receptor; format: cell-based; conditions: for calcium response to sweetener: aspartame 10mM, neotame 1mM, sucralose 2 mM, compared with hTas1R2/hTas1R3; for response in dose-response experiment: versus hTas1R2+hTas1R3
T1 sequence (Q8TE23 20-839 S40T/I67S/D142E): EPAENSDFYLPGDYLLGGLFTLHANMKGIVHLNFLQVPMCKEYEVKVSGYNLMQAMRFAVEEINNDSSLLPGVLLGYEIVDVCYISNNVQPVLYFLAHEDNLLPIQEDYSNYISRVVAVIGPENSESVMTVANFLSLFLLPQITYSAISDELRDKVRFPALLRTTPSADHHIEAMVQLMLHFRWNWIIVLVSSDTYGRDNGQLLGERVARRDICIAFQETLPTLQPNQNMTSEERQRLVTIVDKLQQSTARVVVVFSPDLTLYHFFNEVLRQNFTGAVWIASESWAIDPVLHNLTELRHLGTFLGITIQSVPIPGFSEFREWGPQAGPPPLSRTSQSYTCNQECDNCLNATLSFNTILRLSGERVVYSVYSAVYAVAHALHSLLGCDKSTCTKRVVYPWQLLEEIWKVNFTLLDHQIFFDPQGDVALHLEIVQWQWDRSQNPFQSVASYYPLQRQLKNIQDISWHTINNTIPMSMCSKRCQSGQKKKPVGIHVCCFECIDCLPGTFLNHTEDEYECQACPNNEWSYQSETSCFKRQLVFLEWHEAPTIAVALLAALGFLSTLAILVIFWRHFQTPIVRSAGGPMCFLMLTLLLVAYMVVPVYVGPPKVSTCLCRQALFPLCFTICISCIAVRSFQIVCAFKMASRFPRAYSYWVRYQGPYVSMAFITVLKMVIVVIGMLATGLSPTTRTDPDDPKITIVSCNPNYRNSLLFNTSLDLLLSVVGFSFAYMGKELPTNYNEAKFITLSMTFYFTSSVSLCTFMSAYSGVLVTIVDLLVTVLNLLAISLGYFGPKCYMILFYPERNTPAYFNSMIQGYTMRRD
T1 sequence (Q7RTX0 21-852 partner): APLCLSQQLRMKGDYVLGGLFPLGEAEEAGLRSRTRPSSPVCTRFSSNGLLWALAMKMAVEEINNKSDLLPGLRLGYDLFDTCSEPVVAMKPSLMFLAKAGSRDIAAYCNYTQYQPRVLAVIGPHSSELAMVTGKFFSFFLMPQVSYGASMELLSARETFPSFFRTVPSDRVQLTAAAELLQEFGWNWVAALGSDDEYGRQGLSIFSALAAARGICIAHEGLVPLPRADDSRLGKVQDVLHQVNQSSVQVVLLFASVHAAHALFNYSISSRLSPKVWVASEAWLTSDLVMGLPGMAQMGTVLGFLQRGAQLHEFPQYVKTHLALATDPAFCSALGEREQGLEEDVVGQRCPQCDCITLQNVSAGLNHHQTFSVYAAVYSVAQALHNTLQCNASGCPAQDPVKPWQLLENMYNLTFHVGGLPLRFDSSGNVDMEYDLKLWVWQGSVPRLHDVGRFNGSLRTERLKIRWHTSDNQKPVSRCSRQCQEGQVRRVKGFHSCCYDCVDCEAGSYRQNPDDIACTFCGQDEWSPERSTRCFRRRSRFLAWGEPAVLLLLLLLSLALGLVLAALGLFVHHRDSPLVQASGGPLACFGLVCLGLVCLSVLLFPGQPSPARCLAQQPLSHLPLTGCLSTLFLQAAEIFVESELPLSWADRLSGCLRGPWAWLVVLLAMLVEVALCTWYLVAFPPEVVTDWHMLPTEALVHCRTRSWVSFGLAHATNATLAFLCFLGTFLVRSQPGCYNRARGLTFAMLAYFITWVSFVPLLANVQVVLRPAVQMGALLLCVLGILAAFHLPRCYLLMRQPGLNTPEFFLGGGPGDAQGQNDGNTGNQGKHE

[2] = biological target: hTas1R2:I67S+hTas1R3 (Homo sapiens, UniProt Q8TE23, I67S); assay: Ca2+ mobilization, mutated human receptor; format: cell-based; conditions: aspartame 10mM, neotame 1mM, sucralose 2 mM; compared with hTas1R2/hTas1R3
Method in brief: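 HEK293E cells grown at 37°C in Opti-MEM with 5% FBS and seeded at 50,000/well. Cells co-lipofected with Tas1R plasmids and Gα16-gust44 (0.06 μg each per well); medium changed at 20 h, assayed 24 h later. Cells loaded 1 h with Fluo-4 AM in HEPES-buffered HBSS. Tastant added at 30 s; fluorescence (ex 488/em 525 nm) read every 2 s for 150 s more. ΔF/F normalised to human receptor maximal sucralose response; mean ± SEM, three independent experiments.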

[3] = biological target: T2, hTas1R2:S40T/D142E+hTas1R3 (Homo sapiens, UniProt Q8TE23, D142E/S40T); assay: Ca2+ mobilization, mutated human receptor; format: cell-based; conditions: for calcium response to sweetener: aspartame 10mM, neotame 1mM, sucralose 2 mM, compared with hTas1R2/hTas1R3; for response in dose-response experiment: versus hTas1R2+hTas1R3
T2 sequence (Q8TE23 20-839 S40T/D142E): T1 sequence (Q8TE23 20-839 S40T/I67S/D142E) with S48I
T2 sequence (Q7RTX0 21-852 partner): T1 sequence (Q7RTX0 21-852 partner)

[4] = biological target: smTas1R2:T40S/S67I+smTas1R3 (Saimiri sciureus, UniProt A3QP08, S67I/T40S); assay: Ca2+ mobilization, mutated squirrel monkey receptor; format: cell-based, squirrel monkey (Saimiri sciureus); conditions: aspartame 10mM, neotame 1mM, sucralose 2 mM
[5] = cited from earlier work
[6] = HEK293E cells with Gα16-gust44, dose-response, calcium mobilization
[7] = ΔF/F normalized to maximum response of hTas1R2/hTas1R3 to neotame

smTas1R2:T40S/S67I+smTas1R3, sequence (A3QP08 20-834 T40S/S67I): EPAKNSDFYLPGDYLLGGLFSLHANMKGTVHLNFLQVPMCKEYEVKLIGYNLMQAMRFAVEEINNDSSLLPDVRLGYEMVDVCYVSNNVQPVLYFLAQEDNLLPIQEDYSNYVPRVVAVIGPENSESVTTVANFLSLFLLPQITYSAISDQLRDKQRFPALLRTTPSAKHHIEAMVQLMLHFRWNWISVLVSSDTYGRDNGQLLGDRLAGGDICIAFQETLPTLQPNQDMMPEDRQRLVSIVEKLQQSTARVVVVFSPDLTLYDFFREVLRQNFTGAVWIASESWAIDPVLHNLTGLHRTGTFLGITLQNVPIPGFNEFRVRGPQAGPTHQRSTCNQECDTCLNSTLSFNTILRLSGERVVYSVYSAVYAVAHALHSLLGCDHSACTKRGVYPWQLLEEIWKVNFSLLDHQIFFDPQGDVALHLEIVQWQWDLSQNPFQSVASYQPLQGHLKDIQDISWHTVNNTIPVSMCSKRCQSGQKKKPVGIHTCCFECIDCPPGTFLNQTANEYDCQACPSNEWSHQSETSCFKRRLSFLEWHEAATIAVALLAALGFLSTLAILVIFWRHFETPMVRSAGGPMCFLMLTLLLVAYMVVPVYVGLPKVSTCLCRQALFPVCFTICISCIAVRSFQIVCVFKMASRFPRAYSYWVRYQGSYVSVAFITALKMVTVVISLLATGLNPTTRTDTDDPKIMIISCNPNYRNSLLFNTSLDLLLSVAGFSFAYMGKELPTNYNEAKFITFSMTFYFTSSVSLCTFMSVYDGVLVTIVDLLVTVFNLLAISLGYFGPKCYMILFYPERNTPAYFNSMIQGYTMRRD
hTas1R2:I67S+hTas1R3, sequence (Q8TE23 20-839 I67S, one chain of several): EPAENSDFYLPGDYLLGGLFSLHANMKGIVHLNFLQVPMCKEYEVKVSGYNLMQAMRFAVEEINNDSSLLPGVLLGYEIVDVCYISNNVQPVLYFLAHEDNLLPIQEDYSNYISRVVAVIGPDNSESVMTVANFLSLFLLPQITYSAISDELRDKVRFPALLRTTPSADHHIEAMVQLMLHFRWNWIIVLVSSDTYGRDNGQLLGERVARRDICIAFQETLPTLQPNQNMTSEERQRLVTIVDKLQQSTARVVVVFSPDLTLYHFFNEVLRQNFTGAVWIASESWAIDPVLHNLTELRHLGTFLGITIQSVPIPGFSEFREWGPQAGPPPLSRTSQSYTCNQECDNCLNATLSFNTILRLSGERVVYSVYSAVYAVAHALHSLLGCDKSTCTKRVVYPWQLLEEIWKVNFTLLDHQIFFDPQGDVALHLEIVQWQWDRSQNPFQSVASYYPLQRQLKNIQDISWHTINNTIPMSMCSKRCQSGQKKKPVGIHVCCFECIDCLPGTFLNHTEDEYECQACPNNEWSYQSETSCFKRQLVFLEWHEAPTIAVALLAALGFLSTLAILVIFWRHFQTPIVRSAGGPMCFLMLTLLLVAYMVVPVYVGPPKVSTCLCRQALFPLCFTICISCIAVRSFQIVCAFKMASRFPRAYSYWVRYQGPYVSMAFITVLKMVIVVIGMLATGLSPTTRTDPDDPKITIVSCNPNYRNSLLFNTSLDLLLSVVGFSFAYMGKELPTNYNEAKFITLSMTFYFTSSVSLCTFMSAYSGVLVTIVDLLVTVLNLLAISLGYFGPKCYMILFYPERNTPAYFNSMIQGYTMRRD

| Compound | calcium response to sweetener [1] | response in dose-response experiment ([1]; dose-response) | calcium response to sweetener [2] | calcium response to sweetener [3] | response in dose-response experiment ([3]; dose-response) | calcium response to sweetener [4] | sweet potency relative to sucrose ([5]; ref Meguro et al., 2000) | EC50 [1, 6] | Bottom (B) of sigmoid dose-response fit [1, 7] | Top (T) of sigmoid dose-response fit [1, 7] | EC50 [3, 6] | Bottom (B) of sigmoid dose-response fit [3, 7] | Top (T) of sigmoid dose-response fit [3, 7] | sweetness relative to aspartame ([5]; ref Garbow et al., 2001) |
| --- | --- | --- | --- | --- | --- | --- | --- | --- | --- | --- | --- | --- | --- | --- |
| COC(=O)[C@H](Cc1ccccc1)NC(=O)[C@@H](N)CC(=O)O [aspartame, L-α-aspartly-L-phenylalanine methyl ester] (H-Asp-Phe-OMe) | greatly impaired responsiveness | no responses | mild phenotype | abolished | no responses | no response | 200 times | – | – | – | – | – | – | – |
| COC(=O)[C@H](Cc1ccccc1)NC(=O)[C@H](CC(=O)O)NCCC(C)(C)C [neotame] | greatly impaired responsiveness; also recorded: almost completely abolished | weaker responses | slightly reduced response | significantly reduced; also recorded: reduced the response to neotame by half | weaker responses | no response | – | 12 mM | −1.486 | 39.87 | 1.4 mM | 1.387 | 61.12 | about 40 times |
